The text below walks through data of ChEMBL document CHEMBL2069264, “Halogenated anthraquinones from the marine-derived fungus Aspergillus sp. SCSIO F063” (J Nat Prod, 2012).

pIC50: −log10 of the molar value. Active and inactive are the calls of the source. No cut-off for these calls is given here.

One experiment has as its system Staphylococcus aureus. Kind of experiment: Antimicrobial activity against Staphylococcus aureus ATCC 29213 assessed as diameter of zone of growth inhibition at 10 ug/6 mm disc incubated for 12 hrs by disc diffusion assay. Type of experiment: functional, organism-based. The method, boiled down: (§1)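 Bacteria grown 10 h at 37 °C in LB broth as seed cultures, then mixed into LB agar to pour plates. Sterile 6 mm filter disks loaded with 5 μL test solution at 2 μg/μL in DMSO; ampicillin disks (5 μg/μL in DMSO) as positive control. Plates incubated 12 h at 37 °C, then diameter of the growth-inhibition zone around each disk recorded.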
A general note: In agar diffusion tests the substance spreads into inoculated agar from a disc or well.

In a further experiment the test system is SF-268. Kind of experiment: Cytotoxicity against human SF268 cells after 72 hrs BY SRB assay. Particulars: SF-268, 72 h. Type of experiment: functional, cell-based. Put shortly:
(§2)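 Cells seeded at 3 × 10^4 cells/mL (180 μL per well) and preincubated 24 h at 37 °C, 5% CO2. Compound added at various concentrations (20 μL), then 72 h further incubation. Fixed with 50% (w/v) TCA, stained 30 min with 0.4% SRB in 1% acetic acid, washed with 1% acetic acid. Dye dissolved in 10 mM Tris base, OD read at 570 nm. Cisplatin as positive control. Triplicate; IC50 by nonlinear curve fitting.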

For another experiment, the system named is Bacillus thuringiensis. As to the kind of experiment: Antimicrobial activity against Bacillus thuringiensis ATCC 39765 assessed as diameter of zone of growth inhibition at 10 ug/6 mm disc incubated for 12 hrs by disc diffusion assay. Type of experiment: functional, organism-based. Put shortly:
as §1

The next experiment concerns NCI-H460. As to the kind of experiment: Cytotoxicity against human NCI-H460 cells after 72 hrs BY SRB assay. Type of experiment: functional, cell-based. The conditions noted are these: NCI-H460, 72 h. The method, boiled down: as §2
On the technique in general: Sulforhodamine B stains cellular protein and so reports cell mass.

The subject of a further experiment is MCF7. As to the kind of experiment: Cytotoxicity against human MCF7 cells after 72 hrs BY SRB assay. Particulars: MCF7, 72 h. Type of experiment: functional, cell-based. Put shortly: as §2
Another experiment deals with Bacillus subtilis. As to the kind of experiment: Antimicrobial activity against Bacillus subtilis ATCC 6633 assessed as diameter of zone of growth inhibition at 10 ug/6 mm disc incubated for 12 hrs by disc diffusion assay. Type of experiment: functional, organism-based. The method, boiled down:
as §1

`CCCCC[C@H](OC)c1c(O)cc2c(c1O)C(=O)c1c(O)cc(O)cc1C2=O`: the “diameter of the inhibition zone (DIZ)” value in the experiment on Staphylococcus aureus, in the experiment on Bacillus thuringiensis and in the experiment with Bacillus subtilis was “inactive” throughout. The pIC50 (commonly the IC50 on a negative log10 scale, so that one unit is a factor of ten) in the experiment on SF-268 is 4.47; with NCI-H460 it was 4.35; with MCF7 it was 4.45.
Turning to `CCCCC[C@H](O)c1c(O)cc2c(c1O)C(=O)c1c(O)cc(O)cc1C2=O`, the “diameter of the inhibition zone (DIZ)” value in the experiment with Staphylococcus aureus, in the experiment on Bacillus thuringiensis and with Bacillus subtilis was “inactive” in each case. Also, the pIC50 is less than 4.30 in the experiment with SF-268, less than 4.30 in the experiment on NCI-H460 and 4.34 in the experiment with MCF7.
On to `CCCC/C=C/c1c(O)cc2c(c1O)C(=O)c1c(cc(O)c(Cl)c1O)C2=O`, for which the “diameter of the inhibition zone (DIZ)” value with Staphylococcus aureus, in the experiment on Bacillus thuringiensis and in the experiment on Bacillus subtilis was “inactive” in each case. The pIC50 in the experiment on SF-268, with NCI-H460 and in the experiment on MCF7 was less than 4.30 throughout.
In the case of `CCCCC[C@H](OC)c1c(O)cc2c(c1O)C(=O)c1c(O)cc(OC)cc1C2=O`, the “diameter of the inhibition zone (DIZ)” value in the experiment on Staphylococcus aureus, in the experiment with Bacillus thuringiensis and in the experiment with Bacillus subtilis was “inactive” throughout. Also, the pIC50 with SF-268, in the experiment on NCI-H460 and in the experiment on MCF7 was less than 4.30 throughout.
Regarding `CCCCC[C@H](OC)c1c(O)cc2c(c1O)C(=O)c1c(cc(OC)c(Cl)c1O)C2=O`, the “diameter of the inhibition zone (DIZ)” value in the experiment on Staphylococcus aureus, in the experiment on Bacillus thuringiensis and with Bacillus subtilis was “inactive” throughout. The pIC50 in the experiment on SF-268, in the experiment with NCI-H460 and in the experiment on MCF7 was less than 4.30 each time.
Regarding `CCCC/C=C/c1c(O)cc2c(c1O)C(=O)c1c(O)cc(O)cc1C2=O` [AVERYTHRIN], the “diameter of the inhibition zone (DIZ)” value in the experiment on Staphylococcus aureus, with Bacillus thuringiensis and in the experiment on Bacillus subtilis was “inactive” in each case. Moreover, the pIC50 in the experiment with SF-268 was less than 4.30; in the experiment on NCI-H460 it was less than 4.30; with MCF7, 4.53.
Consider `CCCCC[C@H](OCCCC)c1c(O)cc2c(c1O)C(=O)c1c(cc(O)c(Cl)c1O)C2=O`, for which the “diameter of the inhibition zone (DIZ)” value in the experiment with Staphylococcus aureus, in the experiment on Bacillus thuringiensis and with Bacillus subtilis was “inactive” in each case. In addition, the pIC50 was less than 4.30 in the experiment with SF-268, less than 4.30 with NCI-H460 and 4.31 in the experiment on MCF7.
As to `CCCCC[C@H](O)c1c(O)cc2c(c1O)C(=O)c1c(O)cc(OC)cc1C2=O`, the “diameter of the inhibition zone (DIZ)” value in the experiment on Staphylococcus aureus, in the experiment with Bacillus thuringiensis and in the experiment on Bacillus subtilis was “inactive” each time. The pIC50 in the experiment with SF-268, in the experiment with NCI-H460 and in the experiment on MCF7 was less than 4.30 in each case.
Turning to `CCCCC[C@H](O)c1c(O)cc2c(c1O)C(=O)c1c(cc(OC)c(Br)c1O)C2=O`, the “diameter of the inhibition zone (DIZ)” value in the experiment with Staphylococcus aureus, in the experiment on Bacillus thuringiensis and with Bacillus subtilis was “inactive” in each case. Besides, the pIC50 with SF-268 is 4.61; with NCI-H460 it was 4.72; in the experiment on MCF7, 4.59.
Consider `CCCCC[C@H](O)c1c(O)cc2c(c1O)C(=O)c1c(cc(OC)c(Cl)c1O)C2=O`, for which the “diameter of the inhibition zone (DIZ)” value with Staphylococcus aureus, in the experiment on Bacillus thuringiensis and with Bacillus subtilis was “inactive” each time. The values for the pIC50 in the experiment with SF-268, in the experiment on NCI-H460 and in the experiment on MCF7 were 5.15, 5.13 and 5.18, respectively.
For the compound `CCCCC[C@H](OC)c1c(O)cc2c(c1O)C(=O)c1c(cc(O)c(Cl)c1O)C2=O`, the “diameter of the inhibition zone (DIZ)” value with Staphylococcus aureus, in the experiment on Bacillus thuringiensis and in the experiment on Bacillus subtilis was “inactive” in each case. Further, the pIC50 was 4.47 with SF-268, 4.43 with NCI-H460 and 4.58 with MCF7.
For the compound `CCCC/C=C/c1c(O)cc2c(c1O)C(=O)c1c(cc(OC)c(Cl)c1O)C2=O`, the “diameter of the inhibition zone (DIZ)” value in the experiment with Staphylococcus aureus, in the experiment with Bacillus thuringiensis and in the experiment with Bacillus subtilis was “inactive” throughout. Moreover, the pIC50 with SF-268 is less than 4.30; in the experiment with NCI-H460, less than 4.30; in the experiment on MCF7, 4.61.
Consider `CCCCC[C@H](OCCCC)c1c(O)cc2c(c1O)C(=O)c1c(O)cc(O)cc1C2=O`, for which the “diameter of the inhibition zone (DIZ)” value in the experiment on Staphylococcus aureus, in the experiment with Bacillus thuringiensis and in the experiment with Bacillus subtilis was “inactive” each time. Also, the pIC50 with SF-268 is 4.33; with NCI-H460 it was less than 4.30; in the experiment with MCF7, 4.39.
In the case of `CCCCC[C@H](OC)c1c(O)cc2c(c1O)C(=O)c1c(cc(OC)c(Br)c1O)C2=O`, the “diameter of the inhibition zone (DIZ)” value in the experiment with Staphylococcus aureus, with Bacillus thuringiensis and in the experiment on Bacillus subtilis was “inactive” throughout. Moreover, the pIC50 with SF-268, in the experiment with NCI-H460 and in the experiment on MCF7 was less than 4.30 each time.
As to `CCCCC[C@H](O)c1c(O)cc2c(c1O)C(=O)c1c(cc(O)c(Cl)c1O)C2=O`, the “diameter of the inhibition zone (DIZ)” value in the experiment on Staphylococcus aureus, in the experiment on Bacillus thuringiensis and in the experiment on Bacillus subtilis was “inactive” in each case. For the same compound, the results for the pIC50 in the experiment on SF-268, in the experiment with NCI-H460 and with MCF7 were less than 4.30, less than 4.30 and 4.44, respectively.
